# Measured values as given in publication PMC10755797 (The Journal of Biological Chemistry, 2023).
# Values joined by “and” are separate entries in the source; they are usually repeats but may differ in a detail not shown here. Equal entries are not always repeated. “Also recorded” adds a separate entry of the source.
# Key:
# phosphorylation of STAT3 = assay: Western blot of colon tissues: STAT3 and phosphorylated STAT3; format: in vivo, mice; conditions: DSS-induced colitis, oral MMT3-72
# Outline: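 Colon tissue came from the DSS colitis study. It was rinsed in cold PBS, homogenized in RIPA buffer, sonicated and centrifuged; protein was measured by BCA. 200 μg total protein per group underwent SDS electrophoresis and transfer to PVDF. Blots were probed overnight at 4 °C with antibodies to JAK2, STAT3, phospho-STAT3 (Tyr705) and GAPDH, then HRP secondary for 1 h at room temperature, and imaged.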
# DSS-induced colitis [1] = assay: DSS-induced colitis in mice: DAI score, colon length; format: in vivo; conditions: for improvement of DAI score or disease severity: 1 mg/kg orally every other day; for mice that developed moderate colitis / mice that developed severe colitis: n = 10
# Outline: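 Female C57BL/6 mice (6–8 weeks), randomized; 3% DSS in distilled water for 5 days, with water-only controls. Test compound or reference JAK inhibitor was given by oral gavage every other day in a pH-adjusted vehicle (80% v/v beta-cyclodextrin:water 1:4, 15% hyaluronic acid, 5% PBS); vehicle-only group. Stool consistency and occult blood were scored daily as DAI 0–3. Colon length was measured at sacrifice on day 5. Mean ± SD; ANOVA with Tukey.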
# TYK2 = TYK2 (Homo sapiens, UniProt P29597); assay: Kinase-Glo Max kinase assay, purified enzyme; format: biochemical
# [2] = In vivo metabolite identification by LC-MS in plasma, colon and feces; conditions: mice, 10 mg/kg MMT3-72 orally, 6 h
# [3] = Pharmacokinetic study in mice; format: in vivo
# Outline: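 Female C57BL/6 mice (6–8 weeks) were dosed orally at 10 mg/kg in the pH-adjusted beta-cyclodextrin/hyaluronic acid/PBS vehicle. Sacrifice at 0.5, 2, 4, 12 and 24 h; cardiac blood for plasma; intestinal tissue homogenized in PBS to 10%; intestinal contents homogenized in PBS. Parent and metabolite were measured by LC-MS/MS (C18, 0.1% formic acid water/acetonitrile gradient, 0.4 ml/min). Detection limit 2 ng/ml or 2 ng/g. n = 3, mean ± SD.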
# DSS-induced colitis [4] = assay: H&E staining of colon tissues, DSS-induced colitis; format: in vivo, mice
# JAK1 = JAK1 (Homo sapiens, UniProt P23458); assay: Kinase-Glo Max kinase assay, purified enzyme; format: biochemical
# [5] = In vitro conversion of MMT3-72 to MMT3-72-M2 by colon contents; format: in vitro ADME, mice
# Outline: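 Fresh colon contents from female C57BL/6 mice (6–8 weeks) were suspended at 10% (w/v) in PBS as an azoreductase source, or boiled to deactivate. Test compound at 0.1 mM final was shaken at 1000 rpm, 37 °C. Aliquots at 0, 1, 2, 4, 6, 24 and 48 h were diluted 10-fold and extracted with acetonitrile. Parent and released metabolite were quantified by LC-MS/MS.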
# JAK3 = biological target: T1, JAK3 (Homo sapiens, UniProt P52333); assay: Kinase-Glo Max kinase assay, purified enzyme; format: biochemical
# T1 sequence (P52333 1-1124): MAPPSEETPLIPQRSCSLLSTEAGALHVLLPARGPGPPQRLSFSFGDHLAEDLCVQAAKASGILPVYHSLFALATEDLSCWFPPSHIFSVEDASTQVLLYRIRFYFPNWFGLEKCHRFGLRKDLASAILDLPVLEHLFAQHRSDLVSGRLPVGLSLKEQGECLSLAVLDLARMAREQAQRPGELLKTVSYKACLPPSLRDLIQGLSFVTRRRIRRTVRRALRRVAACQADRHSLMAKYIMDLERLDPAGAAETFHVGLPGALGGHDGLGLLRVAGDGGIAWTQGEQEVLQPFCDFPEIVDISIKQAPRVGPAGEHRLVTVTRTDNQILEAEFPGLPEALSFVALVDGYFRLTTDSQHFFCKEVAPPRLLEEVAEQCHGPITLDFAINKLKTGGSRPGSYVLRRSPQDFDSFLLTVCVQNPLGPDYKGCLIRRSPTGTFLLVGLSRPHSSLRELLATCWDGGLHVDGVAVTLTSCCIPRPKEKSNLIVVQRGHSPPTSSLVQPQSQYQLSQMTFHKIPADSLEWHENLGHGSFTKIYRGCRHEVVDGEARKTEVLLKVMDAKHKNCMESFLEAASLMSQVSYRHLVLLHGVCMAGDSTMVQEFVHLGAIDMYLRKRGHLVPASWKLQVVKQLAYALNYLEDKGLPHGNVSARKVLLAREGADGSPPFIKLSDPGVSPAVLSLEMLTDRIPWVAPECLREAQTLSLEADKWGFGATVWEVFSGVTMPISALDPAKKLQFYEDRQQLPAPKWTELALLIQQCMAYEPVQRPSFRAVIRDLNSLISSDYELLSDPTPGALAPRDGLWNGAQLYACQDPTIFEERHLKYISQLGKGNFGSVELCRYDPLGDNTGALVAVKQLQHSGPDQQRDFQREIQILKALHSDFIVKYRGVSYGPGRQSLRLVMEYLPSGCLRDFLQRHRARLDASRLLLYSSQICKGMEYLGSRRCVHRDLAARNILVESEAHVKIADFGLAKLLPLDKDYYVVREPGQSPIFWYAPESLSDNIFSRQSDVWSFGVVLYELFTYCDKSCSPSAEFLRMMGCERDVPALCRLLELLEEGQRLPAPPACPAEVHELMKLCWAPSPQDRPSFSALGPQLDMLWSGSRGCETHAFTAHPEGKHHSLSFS
# JAK2 = JAK2 (Homo sapiens, UniProt O60674); assay: Kinase-Glo Max kinase assay, purified enzyme; format: biochemical
# [6] = single oral dose of radiolabeled fedratinib ref 21; cited from earlier work
# [7] = 10 mg/kg orally every other day
# JAK2, sequence (O60674 whole entry): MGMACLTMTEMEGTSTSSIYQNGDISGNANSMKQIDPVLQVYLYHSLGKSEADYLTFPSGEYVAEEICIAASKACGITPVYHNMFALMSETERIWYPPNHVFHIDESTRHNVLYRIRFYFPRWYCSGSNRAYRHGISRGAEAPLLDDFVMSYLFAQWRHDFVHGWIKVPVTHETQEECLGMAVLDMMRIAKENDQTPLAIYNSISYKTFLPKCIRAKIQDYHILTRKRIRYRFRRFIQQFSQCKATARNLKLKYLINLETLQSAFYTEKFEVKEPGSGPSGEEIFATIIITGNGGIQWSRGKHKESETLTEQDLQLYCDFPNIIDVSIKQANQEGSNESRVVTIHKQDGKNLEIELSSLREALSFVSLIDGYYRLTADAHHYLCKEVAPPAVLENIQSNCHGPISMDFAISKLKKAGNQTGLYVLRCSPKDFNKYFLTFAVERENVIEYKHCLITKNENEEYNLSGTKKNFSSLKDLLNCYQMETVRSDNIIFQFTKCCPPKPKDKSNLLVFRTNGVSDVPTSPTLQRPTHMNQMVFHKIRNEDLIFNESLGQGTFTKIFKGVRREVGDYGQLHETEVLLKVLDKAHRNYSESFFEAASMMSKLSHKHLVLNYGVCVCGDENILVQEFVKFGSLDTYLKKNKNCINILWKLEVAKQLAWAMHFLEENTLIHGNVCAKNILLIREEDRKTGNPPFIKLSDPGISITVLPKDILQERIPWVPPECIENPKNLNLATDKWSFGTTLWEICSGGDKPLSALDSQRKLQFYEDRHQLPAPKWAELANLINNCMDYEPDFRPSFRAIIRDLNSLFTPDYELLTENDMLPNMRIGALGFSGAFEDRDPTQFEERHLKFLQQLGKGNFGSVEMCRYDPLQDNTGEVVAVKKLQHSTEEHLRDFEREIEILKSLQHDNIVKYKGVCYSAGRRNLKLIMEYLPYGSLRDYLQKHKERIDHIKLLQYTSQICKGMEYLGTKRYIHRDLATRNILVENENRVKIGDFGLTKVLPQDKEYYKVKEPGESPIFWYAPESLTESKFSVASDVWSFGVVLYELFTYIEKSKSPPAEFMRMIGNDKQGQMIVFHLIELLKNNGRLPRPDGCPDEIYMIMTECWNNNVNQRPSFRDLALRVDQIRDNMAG
# TYK2, sequence (P29597 whole entry): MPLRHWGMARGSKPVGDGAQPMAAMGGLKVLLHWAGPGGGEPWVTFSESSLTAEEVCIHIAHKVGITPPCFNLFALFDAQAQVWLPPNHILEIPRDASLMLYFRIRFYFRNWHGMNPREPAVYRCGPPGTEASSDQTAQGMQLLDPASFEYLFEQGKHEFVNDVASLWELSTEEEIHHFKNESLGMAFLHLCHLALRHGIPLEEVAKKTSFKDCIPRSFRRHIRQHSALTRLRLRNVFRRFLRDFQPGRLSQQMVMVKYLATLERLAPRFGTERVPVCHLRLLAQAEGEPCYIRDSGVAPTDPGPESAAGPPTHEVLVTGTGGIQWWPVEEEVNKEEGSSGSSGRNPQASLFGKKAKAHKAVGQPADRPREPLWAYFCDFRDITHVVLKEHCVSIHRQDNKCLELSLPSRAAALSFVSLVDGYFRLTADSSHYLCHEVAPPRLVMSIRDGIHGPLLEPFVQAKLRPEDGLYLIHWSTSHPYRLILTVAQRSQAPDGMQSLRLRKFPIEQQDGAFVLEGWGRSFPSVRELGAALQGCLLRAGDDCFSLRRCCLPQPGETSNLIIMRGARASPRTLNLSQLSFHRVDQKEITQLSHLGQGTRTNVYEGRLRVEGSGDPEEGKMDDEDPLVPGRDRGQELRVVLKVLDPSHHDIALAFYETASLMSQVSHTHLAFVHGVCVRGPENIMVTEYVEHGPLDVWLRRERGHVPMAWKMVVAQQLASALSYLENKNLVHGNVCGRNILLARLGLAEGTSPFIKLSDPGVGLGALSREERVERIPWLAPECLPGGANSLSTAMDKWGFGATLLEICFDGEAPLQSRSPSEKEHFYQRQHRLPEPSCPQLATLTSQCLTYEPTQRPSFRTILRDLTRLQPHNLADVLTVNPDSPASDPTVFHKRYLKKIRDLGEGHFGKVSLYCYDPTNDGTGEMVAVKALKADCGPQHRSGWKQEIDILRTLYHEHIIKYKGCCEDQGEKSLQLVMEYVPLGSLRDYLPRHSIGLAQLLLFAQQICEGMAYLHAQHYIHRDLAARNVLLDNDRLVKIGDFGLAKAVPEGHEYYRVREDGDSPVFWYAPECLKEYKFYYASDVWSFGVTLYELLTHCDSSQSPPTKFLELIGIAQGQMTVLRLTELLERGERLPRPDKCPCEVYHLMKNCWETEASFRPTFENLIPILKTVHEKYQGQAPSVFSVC
# JAK1, sequence (P23458 whole entry): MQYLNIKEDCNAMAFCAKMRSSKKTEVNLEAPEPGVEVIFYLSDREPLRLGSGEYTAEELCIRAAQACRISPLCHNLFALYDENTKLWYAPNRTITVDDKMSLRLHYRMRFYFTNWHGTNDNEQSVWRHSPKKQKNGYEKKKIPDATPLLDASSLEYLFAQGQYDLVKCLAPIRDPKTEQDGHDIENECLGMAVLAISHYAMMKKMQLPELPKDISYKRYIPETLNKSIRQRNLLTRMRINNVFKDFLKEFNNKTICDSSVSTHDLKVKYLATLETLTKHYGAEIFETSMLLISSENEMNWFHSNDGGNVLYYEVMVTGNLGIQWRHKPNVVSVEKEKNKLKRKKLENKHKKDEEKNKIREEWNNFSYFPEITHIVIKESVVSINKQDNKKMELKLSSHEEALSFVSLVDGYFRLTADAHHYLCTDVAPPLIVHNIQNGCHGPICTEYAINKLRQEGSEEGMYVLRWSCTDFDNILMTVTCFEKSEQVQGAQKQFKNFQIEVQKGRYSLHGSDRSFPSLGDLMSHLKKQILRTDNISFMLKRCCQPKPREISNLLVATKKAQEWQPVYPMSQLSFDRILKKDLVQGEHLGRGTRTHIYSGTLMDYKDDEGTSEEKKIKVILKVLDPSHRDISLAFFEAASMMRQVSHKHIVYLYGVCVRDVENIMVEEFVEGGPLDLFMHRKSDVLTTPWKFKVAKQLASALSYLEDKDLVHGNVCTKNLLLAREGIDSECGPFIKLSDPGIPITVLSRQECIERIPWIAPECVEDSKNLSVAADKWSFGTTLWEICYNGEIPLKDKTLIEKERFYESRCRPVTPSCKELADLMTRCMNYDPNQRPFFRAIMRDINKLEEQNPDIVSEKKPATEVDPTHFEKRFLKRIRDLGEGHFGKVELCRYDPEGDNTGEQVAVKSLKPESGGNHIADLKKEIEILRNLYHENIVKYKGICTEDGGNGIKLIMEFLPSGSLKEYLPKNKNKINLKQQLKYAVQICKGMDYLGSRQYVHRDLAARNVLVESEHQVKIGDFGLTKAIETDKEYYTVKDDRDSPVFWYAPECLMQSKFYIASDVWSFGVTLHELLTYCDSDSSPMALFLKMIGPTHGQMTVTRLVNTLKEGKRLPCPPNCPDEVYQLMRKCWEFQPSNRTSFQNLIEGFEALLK
Compound,improvement of DAI score or disease severity (DSS-induced colitis [1]),improvement of DAI score vs DSS-induced colitis (DSS-induced colitis [1]; 5 mg/kg orally every other day),recovery of colon length from DSS-induced colitis (DSS-induced colitis [1]; 10 mg/kg),improvement of DAI score vs DSS-induced colitis (DSS-induced colitis [1]; [7]),mice that developed severe colitis (DSS-induced colitis [1]; 10 mg/kg),"IC50 (TYK2; Enzyme IC50 TYK2, 0.1 mM ATP)","where detected (plasma, colon tissues, feces), in words [2]",epithelial loss and infiltration of immune cells (H&E) (DSS-induced colitis [4]; 5 mg/kg),epithelial loss and infiltration of immune cells (H&E) (DSS-induced colitis [4]; 10 mg/kg),"IC50 (JAK1; Enzyme IC50 JAK1, 0.1 mM ATP)",IC50 (JAK3),"IC50 (JAK2; Enzyme IC50 JAK2, 0.1 mM ATP)",also measured
"Cc1cnc(Nc2ccc(OCCOc3ccc(/N=N/c4ccc(C(=O)NCCC(=O)O)cc4)cc3C(=O)O)cc2)nc1Nc1cccc(S(=O)(=O)NC(C)(C)C)c1 [MMT3-72, (E)-2-(2-(4-((4-((3-(N-(tertbutyl)sulfamoyl)phenyl)amino)-5-methylpyrimidin-2-yl)amino)phenoxy)ethoxy)-5-((4-((2-carboxyethyl)carbamoyl)phenyl)diazenyl)benzoic acid]",did not improve DAI score or disease severity,5 fold,recovered the colon length,10 fold,no mice,4700 nM,only detected in the feces,reduced epithelial loss and decreased infiltration of immune cells,reduced epithelial loss and decreased infiltration of immune cells,368 nM,5240 nM,630 nM,"phosphorylation of STAT3 in colon tissue (phosphorylation of STAT3): effectively inhibit the phosphorylation of STAT3; also recorded: inhibited the phosphorylation of STAT3; mice that developed moderate colitis (DSS-induced colitis [1]; 5 mg/kg): 10%; mice that developed severe colitis (DSS-induced colitis [1]; 5 mg/kg): no mice; mice that developed moderate colitis (DSS-induced colitis [1]; 10 mg/kg): no mice; detection in colon/GI tissue or systemic circulation/plasma ([3]; mice, 10 mg/kg MMT3-72 orally): not detected; stability in heat-deactivated colon contents ([5]; boiled colon contents, aqueous environment): most MMT3-72 remained intact; MMT3-72 metabolized ([5]; fresh colon contents, within 48 h of incubation): more than 90%"
"C[C@@H]1CCN(C(=O)CC#N)C[C@@H]1N(C)c1ncnc2[nH]ccc12 [tofacitinib, reference compound]",did not improve DAI score or disease severity,did not show any improvement in DAI score,recovered the colon length,showed improvement in DAI score,10%,–,–,did not show improvement in epithelial cell loss and infiltration of immune cells,moderate improvement,–,–,–,–
"Cc1cnc(Nc2ccc(OCCO)cc2)nc1Nc1cccc(S(=O)(=O)NC(C)(C)C)c1 [MMT3-72-M2, N-(tert-butyl)-3-((2-((4-(2-hydroxyethoxy)phenyl)amino)-5methylpyrimidin-4-yl)amino)benzenesulfonamide]",–,–,–,–,–,91.6 nM,only detected in the colon tissues and the feces with limited detection in the plasma,–,–,10.8 nM,329 nM,26.3 nM,"IC50 (TYK2; IC50 TYK2 expressed in ng/ml, converted from nM): ~89.3 nM; concentration at 12 h ([3]; female, C57BL/6, mouse, colon tissue, po, 10 mg/kg): 131 ng/g and ~285 nM; duration of effective concentrations in colon tissue ([3]; mice, 10 mg/kg MMT3-72 orally): 12 h; Cmax in plasma ([3]; mice, 10 mg/kg MMT3-72 orally, 10 mg/kg): < 8 ng/mL; time after which undetectable in plasma ([3]; mice, 10 mg/kg MMT3-72 orally, limit of detection 2 ng/ml): 4 h; IC50 (JAK1; IC50 JAK1 expressed in ng/ml, converted from nM): ~10.6 nM; formation of MMT3-72-M2 from MMT3-72 ([5]; fresh colon contents): readily converted from MMT3-72; IC50 (JAK2; IC50 JAK2 expressed in ng/ml, converted from nM): ~25.7 nM"
Cc1cnc(Nc2ccc(OCCN3CCCC3)cc2)nc1Nc1cccc(S(=O)(=O)NC(C)(C)C)c1 [fedratinib],–,–,–,–,–,–,–,–,–,–,–,–,excreted in feces unchanged [6]: 23%; fedratinib-derived radioactivity excreted in feces [6]: ~77%
